Experimental data: PMC3530405 (Journal of immunology (Baltimore, Md. : 1950), 2012)
Entries after “also recorded” stand apart in the source; their conditions may differ. Blank lines part the entries; values can stand above or below the compound they belong to.

Assays:
Type in all cases: biochemical
ERAP2^N [1] = target: T1, ERAP2^N (Homo sapiens, UniProt Q6P179, K392N); assay: Trimming of […] by ERAP2 alleles; conditions: ERAP2^N vs ERAP2^K; MS (LTQ Orbitrap), <30% completion
ERAP2^K [2] = target: T2, ERAP2^K (Homo sapiens, UniProt Q6P179); assay: Peptide trimming by ERAP2^K; conditions: for trimming rate relative to ERAP1: ERAP2^K compared to ERAP1
T2 sequence (Q6P179 whole entry): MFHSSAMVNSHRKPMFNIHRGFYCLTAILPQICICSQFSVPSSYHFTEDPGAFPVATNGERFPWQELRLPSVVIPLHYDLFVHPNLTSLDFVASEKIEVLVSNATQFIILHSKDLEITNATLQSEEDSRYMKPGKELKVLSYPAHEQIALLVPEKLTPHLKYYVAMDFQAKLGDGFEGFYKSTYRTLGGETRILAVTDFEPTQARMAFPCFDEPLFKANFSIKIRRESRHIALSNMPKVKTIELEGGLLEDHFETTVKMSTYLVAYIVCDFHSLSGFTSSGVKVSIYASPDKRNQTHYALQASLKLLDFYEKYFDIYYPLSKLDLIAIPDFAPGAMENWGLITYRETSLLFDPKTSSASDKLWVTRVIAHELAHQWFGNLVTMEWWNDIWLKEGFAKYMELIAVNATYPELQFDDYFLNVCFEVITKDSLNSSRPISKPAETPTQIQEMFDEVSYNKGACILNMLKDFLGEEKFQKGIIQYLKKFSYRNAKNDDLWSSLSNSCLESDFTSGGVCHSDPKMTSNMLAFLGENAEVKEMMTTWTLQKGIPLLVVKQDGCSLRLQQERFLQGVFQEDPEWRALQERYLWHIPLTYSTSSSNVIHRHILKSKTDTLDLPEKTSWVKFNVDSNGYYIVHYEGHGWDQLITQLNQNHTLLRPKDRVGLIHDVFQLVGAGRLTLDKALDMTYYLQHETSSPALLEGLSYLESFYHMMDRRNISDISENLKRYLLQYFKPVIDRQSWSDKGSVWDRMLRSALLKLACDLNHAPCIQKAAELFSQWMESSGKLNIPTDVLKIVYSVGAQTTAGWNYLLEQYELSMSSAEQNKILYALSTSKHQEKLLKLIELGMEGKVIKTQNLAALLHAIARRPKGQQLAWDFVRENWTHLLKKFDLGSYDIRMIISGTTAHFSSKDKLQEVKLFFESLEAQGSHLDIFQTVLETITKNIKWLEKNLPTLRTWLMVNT
Outline: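 20 μM peptide was incubated with 100 to 4,000ng (7.3 to 293.6nM) ERAP1 or recombinant ERAP2 at 37°C for 15 min to 1 hour in 50mM HEPES pH 7.0, 100mM NaCl. Reactions were stopped with 0.1% TFA, centrifuged, and run on C18 RP-HPLC (5–50% acetonitrile, A220). Initial rates were taken under <30% completion, and enzymes were compared in parallel. Products were identified by peptide controls and MS; epitope destruction was measured from accumulated smaller peptides.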

ERAP2^K [3] = target: T2, ERAP2^K; assay: R-AMC hydrolysis / Michaelis-Menten analysis by ERAP2^K
ERAP2^N [4] = target: T1, ERAP2^N; assay: R-AMC hydrolysis / Michaelis-Menten analysis by ERAP2^N
ERAP2^N [5] = target: T1, ERAP2^N; assay: Inhibition of R-AMC hydrolysis by ERAP2^N; conditions: ERAP2^N vs ERAP2^K, Ki values only in Figure 7B
Outline: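 His-tagged recombinant human ERAP2 (N392 or K392 form), baculovirus-expressed in Hi5 insect cells, Ni-NTA purified and thawed once before use. R-AMC hydrolysis was tracked against rising inhibitor concentrations by fluorescence (ex 380 nm, em 460 nm) over 5 min, with the slope taken as the rate.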

ERAP2^N [6] = target: T1, ERAP2^N; assay: Peptide trimming by ERAP2^N; conditions: 20 μM precursor; for trimming rates, comparison of alleles: ERAP2^N vs ERAP2^K, 37°C, pH 7.0
[7] = precursor carrying N-terminal leucine
[8] = ERAP2^K, Michaelis-Menten analysis

T1 sequence (Q6P179 whole entry K392N): as the sequence (Q6P179 whole entry) above, with K392N counted along it

Compound: ASRHHAFSFR
epitope generation rate, fold faster (ERAP2^N [1]): about 2 fold

trimming rate relative to ERAP1 (ERAP2^K [2]; [7]): negligible compared to that of ERAP1
Compound: SRHHAFSFR
all three enzymes: epitope generation vs destruction (ERAP2^K [2]; ERAP1, ERAP2^N and ERAP2^K, precursor carrying N-terminal leucine): generated the epitope faster than they destroyed it

Compound: Cc1cc(=O)oc2cc(NC(=O)[C@@H](N)CCCN=C(N)N)ccc12 [R-AMC, L-Arginyl-7-amido-4-methyl coumarin]
lowering of kcat constant (ERAP2^K [3]; ERAP2^K vs ERAP2^N): about 18 fold
Km (ERAP2^K [3]; [8]): 17 ± 5 µM
kcat (ERAP2^K [3]; [8]): 5.8±0.4 ×10^−3 sec^−1
rate of hydrolysis (ERAP2^K [3]; ERAP2^K, fluorescence ex 380 nm, em 460 nm, 5 min): 4.8±3 mmol/mol sec^−1
change of substrate affinity between polymorphic states (ERAP2^K [3]; ERAP2^N vs ERAP2^K): less than 2 fold
Km (ERAP2^N [4]; Michaelis-Menten analysis): 30 ± 9 µM
kcat (ERAP2^N [4]; Michaelis-Menten analysis): 104±9 ×10^−3 sec^−1
rate of hydrolysis (ERAP2^N [4]; fluorescence ex 380 nm, em 460 nm, 5 min): 78±1 mmol product/mol enzyme sec^−1

Compound: Amastatin
inhibition of the two ERAP2 alleles (ERAP2^N [5]): nearly identical

trimming rate relative to ERAP1 (ERAP2^K [2]; [7]): much less efficient
Compound: LSRHHAFSFR

Compound: WLRRYLENGK
trimming rate difference between alleles (ERAP2^N [6]; ERAP2^N versus ERAP2^K): 165 fold

Compound: LSRYWAIRTR
trimming rates, comparison of alleles (ERAP2^N [6]): drastically different
epitope generation from precursor (ERAP2^K [2]; ERAP2^K, RP-HPLC, 20 μM peptide, 37°C, pH 7.0): essentially failing to produce detectable amounts of mature epitope; also recorded: absence of a visible epitope peak produced by ERAP2^K

Compound: RSRYWAIRTR
trimming rates, comparison of alleles (ERAP2^N [6]): almost identical rates by both ERAP2 alleles; also recorded: essentially identical for both alleles
